We go through five compounds from PMC12318077 (Scientific Reports, 2025).

One data set has as its system L. tropica promastigotes. The experiment in a line: Promastigotes proliferation assessment by MTT assay. Type of data set: cell-based, Leishmania tropica. The note with it: for IC50: 48 h. For orientation: Tetrazolium assays rely on reduction of a dye to a coloured formazan, in cell work by metabolically active cells.
The next data set in a line: Cytotoxicity assay. Conditions: human, 5% suspension of human blood erythrocytes. Type of data set: cell-based. Put shortly: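 Test compound (25–426 µM) incubated with a 5% suspension of human blood erythrocytes at 37 °C for 3 h. 0.1% DMSO served as the negative control and 0.5% Triton X-100 as the positive control. Samples were spun at 1000 × g for 10 min, and released hemoglobin was read at 576 nm. Percent hemolysis was calculated and CC50 derived by linear interpolation. Triplicates, mean ± SD.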

For orientation: IC50 means the concentration that inhibits the measured activity by half. In the case of “5,5′,5″-(nitrilotris(ethane-2,1-diyl))tris(3-(4-ethylphenyl)-1,3,5-thiadiazinane-2-thione) [Compound T24]”, half-maximal inhibition in the data set with L. tropica promastigotes (L. tropica promastigotes, MTT, dose range 25–426 µM) (IC50) required 26.9 µM.

As for `C[C@@H]1[C@H](O)[C@@H](C)/C=C/C=C/C=C/C=C/C=C/C=C/C=C/[C@H](O[C@@H]2O[C@H](C)[C@@H](O)[C@H](N)[C@@H]2O)C[C@@H]2O[C@](O)(C[C@@H](O)C[C@@H](O)[C@H](O)CC[C@@H](O)C[C@@H](O)CC(=O)O[C@H]1C)C[C@H](O)[C@H]2C(=O)O` [Amp-B, Amphotericin B, reference compound], the IC50 with L. tropica promastigotes (Leishmania tropica) stood at 15.7 µM. Besides, the “SI index (IC50/CC50 µM)” value in the data set with L. tropica promastigotes (ratio of hemolysis CC50 and L. tropica IC50) came to 0.18.

For orientation: CC50 means the concentration giving 50% cytotoxicity. The low end stands for harm at low concentration, the high end for better tolerance by the cells. Regarding `CCCCN1CN(CC(=O)O)CSC1=S` [BG, 2-(5-Butyl-6-thioxo-1,3,5-thiadiazinan-3-yl) acetic acid], it took 376 µM to reach half-maximal cytotoxicity in the data set “Cytotoxicity assay” (CC50 at 3 h).

`Cc1cc(C)c(N2CSC(=S)N(CCN(CCN3CN(c4c(C)cc(C)cc4C)CSC3=S)CCN3CN(c4c(C)cc(C)cc4C)CSC3=S)C2)c(C)c1` [Compound T25, 3,3′,3″-(nitrilotris(ethane-2,1-diyl))tris(5-mesityl-1,3,5-thiadiazinane-2-thione)]: the CC50 at 3 h in the data set “Cytotoxicity assay” was 89.7 µM. The compound further registered an IC50 in the data set with L. tropica promastigotes (Leishmania tropica) of 27.7 µM.

Turning to `CCCN1CN(CC(=O)O)CSC1=S` [PG, 2-(5-propyl-6-thioxo-1,3,5-thiadiazinan-3-yl)acetic acid], in the data set “Cytotoxicity assay”, the cytotoxic concentration (CC50) at 3 h was determined as 402 µM. In the data set with L. tropica promastigotes (Leishmania tropica), this compound came in with an IC50 of 82.8 µM.
